The test system of assay [1] is HeLa. As to the kind of experiment: Effect on DNA synthesis by HeLa cells was determined by the percentage inhibition of [3H]- thymidine incorporation after 3h at 100 uM. The assay is classed as functional. Conditions: Homo sapiens. The method, boiled down: (§1)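 Exponentially growing HeLa S3 cells (7×10^5 cells/mL, suspension) exposed to compound at 100 μM in Me2SO, or Me2SO alone, at 37 °C. After 3 h, [methyl-3H]thymidine added to 1 μCi/mL. After 30 min, quenched with cold PBS, pelleted, alkali hydrolysed (1 M NaOH, 65 °C, 1 h), TCA/pyrophosphate precipitated and filtered. Alkali-stable acid-insoluble counts give % inhibition versus solvent control.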
(In general: Uptake of a labelled nucleoside into DNA is a usual measure of proliferation.)

The test system of assay [2] is HeLa. The experiment in a line: Effect on DNA synthesis by HeLa cells was determined by the percentage inhibition of [3H]- thymidine incorporation after 3h. The assay is classed as functional, cell-based. To be noted: Homo sapiens.
Assay [3] deals with HeLa. The experiment in a line: Compound (at a concentration of 100 uM) was evaluated for the effect on DNA synthesis by HeLa cells in culture and the percentage inhibition of [3H]- thymidine incorporation after 3h of addition was reported. The assay is classed as functional. To be noted: Homo sapiens. The method, boiled down:
as §1

Assay [4] has as its system HeLa. The experiment in a line: Effect on DNA synthesis by HeLa cells was determined by the percentage inhibition of [3H]- thymidine incorporation after 3h at 200 uM. The class given is functional, Homo sapiens. The method in brief: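 HeLa S3 cells in exponential suspension culture (7×10^5 cells/mL) treated at 200 μM in Me2SO, or Me2SO alone, at 37 °C. After 3 h, [methyl-3H]thymidine added to 1 μCi/mL for 30 min. Cells were then pelleted, NaOH hydrolysed at 65 °C, and TCA precipitated onto filters. Alkali-stable acid-precipitable radioactivity gives % inhibition against solvent control.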

The subject of assay [5] is HeLa. As to the kind of experiment: Compound was evaluated for the effect on DNA synthesis by HeLa cells in culture and the inhibition of [3H]- thymidine incorporation after 3h of addition. The assay is classed as functional, cell-based. To be noted: Homo sapiens. The method, boiled down:
(§2)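 IC50 for [methyl-3H]thymidine incorporation into DNA of exponentially growing HeLa S3 suspension cells (7×10^5 cells/mL). Compounds in Me2SO, or Me2SO control, incubated 3 h at 37 °C, then label added at 1 μCi/mL for 30 min. Alkali-stable, acid-precipitable counts measured after NaOH (65 °C, 1 h) and TCA/pyrophosphate filtration.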

For assay [6], the system named is HeLa. The experiment in a line: Compound was evaluated for the effect on [3H]- Uridine incorporation by HeLa cells and percentage inhibition into DNA. The assay is classed as functional, Homo sapiens. The method, boiled down: (§3)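 HeLa S3 cells grown in suspension, exponential phase (7 × 10^5 cells/mL), given compound in Me2SO (Me2SO alone for controls) for 3 h at 37 °C, then [5,6-3H]uridine to 1 μCi/mL for 45 min. DNA: alkali-stable, TCA-precipitable counts after 1 M NaOH at 60 °C for 1 h. RNA: total acid-precipitable nucleic acid minus DNA counts. Percent inhibition relative to control.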

The subject of assay [7] is HeLa. As to the kind of experiment: Compound was evaluated for the effect on [3H]- Uridine incorporation by HeLa cells and percentage inhibition into RNA. The assay is classed as functional, Homo sapiens. The method in brief: as §3
Assay [8] concerns HeLa. As to the kind of experiment: Effect on growth and macromolecule synthesis by HeLa cells was determined as the percentage inhibition of [3H]- leucine incorporation after 3h of addition at 100 uM. The class given is functional. Conditions: Homo sapiens.
Assay [9] concerns HeLa. The experiment in a line: Percent inhibition against [3H]-Uridine incorporation into RNA of HeLa cell after 45 mins of treatment at 100 uM. The class given is functional. Conditions: Homo sapiens. The method, boiled down: (§4)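 Exponentially growing HeLa S3 cells (7×10^5 cells/mL) treated with compound in Me2SO (100 μM, or 10 μM where stated), or Me2SO alone, for 3 h at 37 °C. [5,6-3H]uridine then added to 1 μCi/mL for 45 min. DNA: counts remaining acid-precipitable after 1 M NaOH at 60 °C, 1 h. RNA: total TCA-precipitable counts minus the DNA counts.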

Assay [10] has as its system HeLa. The experiment in a line: Effect on DNA synthesis by HeLa cells was determined by the inhibition of [3H]- thymidine incorporation after 3h of addition. The class given is functional, cell-based. Conditions: Homo sapiens. The method in brief: as §2
Assay [11] deals with HeLa. As to the kind of experiment: Percent inhibition against [3H]-Uridine incorporation into DNA of HeLa cell after 45 mins of treatment at 100 uM. The assay is classed as functional. Conditions: Homo sapiens. The method in brief:
as §4

The subject of assay [12] is HeLa. As to the kind of experiment: Compound was evaluated for the effect on growth and macromolecule synthesis by HeLa cells and the cell growth inhibition. The class given is functional, cell-based. To be noted: Homo sapiens. The method, boiled down: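 HeLa S3 cells (ca. 2.5×10^4 cells/mL), exponentially growing in Joklik's modified medium with 3.5% calf and 3.5% fetal bovine serum, preincubated 3 h at 37 °C in spinner flasks. Compound in Me2SO or solvent added, and cells counted at t=0 and after 72 h. IC50 derived from % growth inhibition.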

For assay [13], the system named is HeLa. The experiment in a line: Compound was evaluated for the effect on DNA synthesis by HeLa cells in culture and the percentage inhibition of [3H]- thymidine incorporation after 3h of addition was reported at 100 uM. The class given is functional. Conditions: Homo sapiens. The method, boiled down: as §1
Assay [14] concerns HeLa. As to the kind of experiment: Percent inhibition against [3H]uridine incorporation into DNA of HeLa cell after 45 mins of treatment. The assay is classed as functional, Homo sapiens. The method in brief: as §4
For assay [15], the system named is HeLa. The experiment in a line: Percent inhibition against [3H]uridine incorporation into RNA of HeLa cell after 45 mins of treatment. The assay is classed as functional, Homo sapiens. The method in brief: as §4
For assay [16], the system named is HeLa. As to the kind of experiment: Compound (at a concentration of 100 uM) was evaluated for the effect on growth and macromolecule synthesis by HeLa cells and the percentage inhibition of [3H]- leucine incorporation after 3h of addition. The assay is classed as functional. Conditions: Homo sapiens.
Assay [17] has as its system HeLa. As to the kind of experiment: Percent inhibition against [3H]uridine incorporation into RNA of HeLa cell after 45 mins of treatment at 10 uM. The assay is classed as functional. Conditions: Homo sapiens. The method, boiled down:
as §4

A word on the inhibition: it is the relative decrease from the control value, in per cent. Higher therefore signals a response far below the control. What is called IC50 is the concentration at which inhibition is half-maximal. In [1], `CCCCc1ccc(Nc2ncc3ncn(COCCO)c3n2)cc1` gave an inhibition at 100 µM of 97%. In addition, in [2], the concentration for half-maximal inhibition (IC50) is 4.8 µM.

In assay [3], `CCc1cc(Nc2nc(O)c3[nH]cnc3n2)ccc1C` gave an inhibition at 100 µM of 44%.

Usually Inhibition stands for the percentage by which the read-out fell short of the control. The molecule `CCCCc1ccc(Nc2nc3c(ncn3[C@@H]3C[C@@H](O)[C@H](CO)O3)c(=O)[nH]2)cc1` (stereo in doubt; 11) displayed an Inhibition in assay [4] of 53%.

Consider `Oc1[nH]c(Nc2ccc3c(c2)CCC3)nc2ncnc1-2`, for which testing at 100 µM in assay [3] gave an inhibition of 79%. The same molecule returned a half-inhibitory concentration (IC50) in assay [5] of 52 µM.

For the molecule `C[C@@]1(CO)[C@H](O)CC[C@@]2(C)[C@H]1CC[C@H]1C[C@@H]3C[C@@]12CC[C@]3(O)CO` [APHIDICOLIN], the values for the Inhibition in assay [6] and in assay [7] were 84% and 0%, respectively.

`CCCCc1ccc(Nc2nc(SC)c3[nH]cnc3n2)cc1` displayed an inhibition at 100 µM in assay [3] of 72%. In addition, half-maximal inhibition in assay [5] (IC50) was put at 32 µM.

In the case of `CCCCc1ccc(Nc2nc3c(ncn3[C@@H]3C[C@@H](O)[C@H](CO)O3)c(=O)[nH]2)cc1`, the inhibition at 100 µM in assay [8] was determined as 7%; in assay [1], 86%; in [9] it was 91%; in assay [11] it was 91%. Moreover, the IC50 in [10] was determined as 37 µM; in assay [12] it was 25 µM.

In [1], `CCCCc1ccc(Nc2nc(Cl)c3ncn(COCCO)c3n2)cc1` registered an inhibition at 100 µM of 99%. For the same molecule, the half-inhibitory concentration (IC50) in assay [2] came out at 9 µM.

As to `CCCCc1ccc(Nc2nc3c(ncn3[C@@H]3C[C@@H](O)[C@H](CO)O3)c(=O)[nH]2)cc1` (stereo in doubt; 12), the inhibition at 200 µM in assay [4] (Homo sapiens, HeLa, 3 h) came to 46%.

In the case of `CCCCc1ccc(Nc2nc(Cl)c3[nH]cnc3n2)cc1`, the inhibition at 100 µM in assay [13] worked out at 99%. This molecule gave an IC50 in [5] of 35 µM.

Turning to `CCCCc1ccc(Nc2nc(OC)c3ncn(COCCO)c3n2)cc1`, testing at 100 µM in assay [1] gave an inhibition of 80%.

Regarding `CCCCc1ccc(Nc2nc(S)c3[nH]cnc3n2)cc1`, the inhibition at 100 µM in assay [3] is 94%. The molecule also registered an IC50 in assay [5] of 40 µM.

Consider `CCCCc1ccc(Nc2nc(S)c3ncn(COCCO)c3n2)cc1`, for which the inhibition at 100 µM in assay [1] is 87%.

With `CCCCc1ccc(Nc2nc(N)c3ncn(COCCO)c3n2)cc1`, in assay [1], the inhibition at 100 µM amounted to 97%. Besides, in assay [2], inhibition was half-maximal at 8.5 µM (IC50).

Regarding `CCCCc1ccc(Nc2nc(N)c3[nH]cnc3n2)cc1`, the values for the Inhibition in assay [14] and in assay [15] were 93% and 87%, respectively. In addition, the inhibition at 100 µM in assay [3] is 92%; in assay [16], 47%. For the same molecule, the IC50 came out at 40 µM in [12] and 23 µM in assay [5].

`CCCCc1ccc(Nc2nc(OC)c3[nH]cnc3n2)cc1`: in [3], testing at 100 µM gave an inhibition of 80%. Besides, the IC50 in assay [5] amounted to 30 µM.

In assay [4], `CCCCc1ccc(Nc2nc3c(ncn3[C@H]3O[C@@H](CO)[C@H](O)[C@@H]3O)c(=O)[nH]2)cc1` (stereo in doubt; 13) registered an Inhibition of 75%.

For the molecule `CCCCc1ccc(Nc2ncc3ncn([C@@H]4C[C@@H](O)[C@H](CO)O4)c3n2)cc1`, the figures for the inhibition at 100 µM in [8] and in [1] were 58% and 97%, respectively. The IC50 was 4.8 µM in assay [2] and 5 µM in [12].

As to `CCCCc1ccc(Nc2nc(O)c3[nH]cnc3n2)cc1`, the inhibition at 100 µM in assay [13] stood at 63%; in assay [16], 13%. For the same molecule, the Inhibition in assay [14] and in [15] was 76% each time. Moreover, the concentration for half-maximal inhibition (IC50) came to 65 µM in [12] and 69 µM in [5].

As to `CCCCc1ccc(Nc2nc(S)c3ncn([C@@H]4C[C@@H](O)[C@H](CO)O4)c3n2)cc1`, at 100 µM the inhibition in assay [1] was 63%.

Molecule `CCCCc1ccc(Nc2nc3ncnc-3c[nH]2)cc1` registered an inhibition at 100 µM in assay [3] of 78%. Also, half-maximal inhibition in assay [5] (IC50) required 47 µM.

Take `CCCCc1ccc(Nc2nc(O)c3ncn(COCCO)c3n2)cc1`: the inhibition at 100 µM in [1] amounted to 81%. This molecule gave a concentration for half-maximal inhibition (IC50) in assay [2] of 38 µM.

`CCCCc1ccc(Nc2nc(Cl)c3ncn([C@@H]4C[C@@H](O)[C@H](CO)O4)c3n2)cc1`: the inhibition at 100 µM is 87% in assay [8] and 97% in [1]. The 50% inhibitory concentration (IC50) is 11 µM in assay [2] and 10.3 µM in assay [12].

As for `CCCCc1ccc(Nc2nc3c(ncn3[C@H]3O[C@@H](CO)[C@H](O)[C@@H]3O)c(=O)[nH]2)cc1` (stereo in doubt; 14), in [4], the Inhibition came out at 38%.

With `CCCCc1ccc(Nc2nc(N)c3ncn([C@@H]4C[C@@H](O)[C@H](CO)O4)c3n2)cc1`, the values for the inhibition at 100 µM in assay [8] and in [1] were 56% and 96%, respectively. Besides, the IC50 in assay [2] was 1 µM; in [12] it was 1.4 µM. In addition, the Inhibition in assay [14] stood at 81%. Moreover, the inhibition at 10 µM in assay [17] was determined as 73%.
